Rev-erbA mod – modulators of human Rev-erb alpha DNA binding; Rev-erbα–FITC-DNA binding, fluorescence polarization, 90 min; activity, % at 10 µM; P20393; 370,000 compounds, 0.79% hits; AID 1259318;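 active = activity above about 14%, limit read from the data; passing the limit was not always enough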;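 note: 0% = DMSO wells with 35 nM protein and 100% = DMSO wells with 750 nM protein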
Target sequence (P20393 whole entry, looked up): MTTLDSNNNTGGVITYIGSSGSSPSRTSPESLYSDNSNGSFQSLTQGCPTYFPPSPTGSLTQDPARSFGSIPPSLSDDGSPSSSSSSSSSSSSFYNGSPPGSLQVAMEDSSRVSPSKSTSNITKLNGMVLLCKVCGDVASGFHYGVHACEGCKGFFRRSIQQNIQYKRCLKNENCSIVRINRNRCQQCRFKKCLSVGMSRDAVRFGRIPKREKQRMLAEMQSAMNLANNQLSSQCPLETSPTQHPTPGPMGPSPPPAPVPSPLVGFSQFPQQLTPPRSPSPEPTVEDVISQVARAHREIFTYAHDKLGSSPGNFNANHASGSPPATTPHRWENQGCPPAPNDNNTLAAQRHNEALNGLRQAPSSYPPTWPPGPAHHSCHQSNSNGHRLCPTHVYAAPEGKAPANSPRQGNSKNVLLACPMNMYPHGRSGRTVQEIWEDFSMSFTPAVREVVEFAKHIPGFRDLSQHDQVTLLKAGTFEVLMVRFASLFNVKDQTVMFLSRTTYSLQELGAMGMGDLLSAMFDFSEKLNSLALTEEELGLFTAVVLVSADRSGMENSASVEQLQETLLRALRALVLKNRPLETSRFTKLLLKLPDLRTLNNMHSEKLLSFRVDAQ
NR2E3 ag-1 – NR2E3 (human) agonism; inhibition of corepressor binding, % at 4.78 µM; 320,000 compounds, 0.12% hits; AID 2300; Q9Y5X4; GST-NR2E3/biotin-RetCOR TR-FRET, 1536-well;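 active = percent inhibition above the cutoff of mean plus 3 SD of all tested compounds, set per screening campaign, cut at about 20% in these data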;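 note: 0% = DMSO wells and 100% = biotin wells as full block of FRET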
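Material: NR2E3–RetCOR corepressor complex | Quantity: 1.35 nM GST-tagged NR2E3 final | Schedule: 5 h at 4 °C | Replication: Singlicate compound wells | Reagent: RetCOR corepressor, biotinylated, 7 nM | Controls: Biotin wells as high control, 0.6% DMSO wells as low control | Signal: TR-FRET, Eu(K)-anti-GST donor, streptavidin-D2 acceptor, ex 340, em 617/671 nm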
NR2E3 ag-2 – agonists of human NR2E3 nuclear receptor; Q9Y5X4; CHO-S Gal4-NCOR/VP16-NR2E3 two-hybrid, luciferase; inhibition of corepressor binding, % at 3.98 µM; 360,000 compounds, 0.35% hits; AID 602229;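 active = inhibition above the mean of all tested compounds plus 3 SD, cut at about 70% in these data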;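 note: 0% = DMSO with NR2E3 transfected cells and 100% = cells lacking NR2E3 construct; higher means lower luciferase signal from less NR2E3 corepressor binding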
GalR3 antag – antagonists of human GalR3; inhibition, % at 3 µM; O60755; AID 651719; HEK293 GalR3-CNG cAMP membrane potential fluorescence; galR3 body fused to GalR1 C-terminus; 360,000 compounds, 0.44% hits;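 active = inhibition above the screen-wide average plus 3 SD, cut at about 13% in these data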;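 note: forskolin and galanin both at EC90 stimulate the cells; cAMP rise reported by CNG channel membrane potential dye signal; 0% = forskolin plus galanin with DMSO and 100% = forskolin alone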
PG9 binder – PG9 antibody binding by small molecule; inhibition, % at 6.7 µM; TR-FRET gp120-PG9 antibody binding; 360,000 compounds, 0.43% hits; AID 624416; in the data active = inhibition above about 8.5%
NR2E3 ag confirm-1 – NR2E3 (human) agonism, confirmation | shares compounds with NR2E3 ag-1 | cell-free NR2E3 corepressor release, TR-FRET, 5 h | activation (reported as inhibition), % at 3.98 µM | 360 compounds, 39% hits | AID 2379; in the data active = activation above about 20%
PPARg-NCOR2 ctr – releases PPARgamma from NCOR2 in NR2E3 counter-screen | shares compounds with NR2E3 ag-1 | TR-FRET PPARg-NCOR2 coregulator interaction, biochemical | inhibition, % at 3.98 µM | 360 compounds, 45% hits; in the data active = inhibition above about 20%;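 note: 0% = DMSO vehicle and 100% = wells without protein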
NR2E3 ag confirm-2 – confirmation of human NR2E3 agonists; inhibition, % at 3.98 µM; 2,300 compounds, 51% hits; CHO-S mammalian two-hybrid NR2E3-NCOR, luciferase luminescence; AID 624378; shares compounds with NR2E3 ag-2;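 active = average inhibition above a cutoff equal to the mean inhibition of all tested compounds plus one SD, cut at about 70% in these data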;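 note: 0% = DMSO in NR2E3 cells and 100% = DMSO in cells lacking NR2E3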
VP16 counter – GAL4-VP16 reporter inhibition in NR2E3 agonist counterscreen; shares compounds with NR2E3 ag-2; CHO-S GAL4-VP16 luciferase reporter, luminescence; inhibition, % at 3.98 µM; 2,300 compounds, 29% hits;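 active = mean inhibition above a cutoff equal to the average over all tested compounds plus one standard deviation, cut at about 70% in these data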;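 note: luciferase from a UAS reporter driven by GAL4-VP16 transactivation; 0% = DMSO with VP16-transfected cells and 100% = DMSO with cells lacking VP16; higher means less reporter light so more repression of VP16 activity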
PG9 binder conf – confirmation of small molecules binding HIV-1 gp120 antibody PG9; inhibition, % at 6.7 µM; 1,500 compounds, 90% hits; shares compounds with PG9 binder; TR-FRET PG9 antibody binding, biochemical; in the data active = inhibition above about 9%
PGV04 counter – binds control antibody PGV04 in PG9 binder counter-screen. AID 651604. TR-FRET PGV04 antibody-gp120 binding, biochemical. 1,500 compounds, 95% hits. shares compounds with PG9 binder. inhibition, % at 6.7 µM; in the data active = inhibition above about 9.5%
* marks the source's active call; other numbers are inactive results; . = no result shown; ! = repeats disagree. This is a sample that favours compounds with a hit; in the whole collection about 1.8% have one here.

SMILES | Rev-erbA mod | NR2E3 ag-1 | NR2E3 ag-2 | GalR3 antag | PG9 binder | others
CC(=O)OC(C)(C)/C=C/C(=O)C(C)(O)C1C(O)CC2(C)C3CC=C4C(CC(O)C(=O)C4(C)C)C3(C)C(=O)CC12C (centres undefined) | 2 | . | 63 | -5 | 1 | NR2E3 ag confirm-2=80*;VP16 counter=48
N=c1c2c(-c3ccccc3)c(-c3ccccc3)n(Cc3ccccc3)c2ncn1C1CCC(O)CC1 (centres undefined) | 0 | . | . | . | .
CC(=O)OC1CC(OC2C(O)CC(OC3C(O)CC(OC4CCC5(C)C(CCC6C5CCC5(C)C(C7=CC(=O)OC7)CCC65O)C4)OC3C)OC2C)OC(C)C1OC1OC(CO)C(O)C(O)C1O (centres undefined) | -1 | . | -9 | 22* | -2
CC1=C(N2CC2)C(=O)C(CO)=C(N2CC2)C1=O | -1 | . | 59 | -5 | -28 | NR2E3 ag confirm-2=99*;VP16 counter=96*
NC(Cc1cc(O)c(O)cc1O)C(=O)O (centres undefined) | . | 25* | . | . | . | NR2E3 ag confirm-1=38*;PPARg-NCOR2 ctr=2
CC(=O)OC1(C)CC(C)C(=O)C(C(O)CC2CC(=O)NC(=O)C2)C1 (centres undefined) | -1 | . | 105* | -5 | -1 | NR2E3 ag confirm-2=99*;VP16 counter=99*
CN1C(=O)C(=Cc2ccc(SC3CCCCC3)o2)C(=O)N(C)C1=O | -4 | -2 | -34 | -4 | -2
O=C(NC1CCCCC1)N1Cc2ccc(Br)cc2-n2nncc2C1 | -5 | . | . | -7 | -1
CS(=O)(=O)N1Cc2cc(Br)ccc2-n2nncc2C1 | 1 | . | . | -4 | -1
CCC(=NCCN1CCCCC1)c1c(O)n(C)c(=O)n(C)c1=O | 3 | 1 | -13 | -1 | -2
CC(=O)OC(C)(C)/C=C/C(=O)[C@](C)(O)[C@H]1[C@H](O)C[C@@]2(C)[C@@H]3CC=C4[C@H](C[C@H](O)C(=O)C4(C)C)[C@]3(C)C(=O)C[C@]12C | . | . | 43 | . | .
c1ccc2c(c1)[IH]c1ccccc1-2 | -1 | . | 100* | 86* | 0 | NR2E3 ag confirm-2=97*;VP16 counter=88*
CCCCn1c(=O)c(C(=O)Nc2ccccc2C)c(O)c2ccccc21 | . | 3 | -34 | . | .
NCC(O)c1cccc(O)c1 (centres undefined) | 3 | . | . | . | .
CCOC(=O)c1sc(N=Nc2c(O)[nH]c(=O)[nH]c2=O)c(C(=O)OCC)c1C | . | 3 | . | . | .
CCN1C(=O)C(=C2C=C(C)N(Cc3ccco3)C(C)=C2)C(=O)N(CC)C1=S | 2 | 25* | -2 | -6 | 20* | NR2E3 ag confirm-1=14;PPARg-NCOR2 ctr=17;PG9 binder conf=22*;PGV04 counter=27*
CCC12CCN(CC3(O)CC3)C(Cc3ccc(O)cc31)C2(C)C (centres undefined) | 1 | . | . | -4 | -1
CCC(C)NC(=O)CCC(=O)OC1O[C@H]2OC3(C)CC[C@H]4[C@H](C)CCC(C1C)C24OO3 (some centres undefined) | 3 | . | 103* | -11 | -1 | NR2E3 ag confirm-2=97*;VP16 counter=75*
CC(C)COC(=O)c1ccccc1C(=O)OCC(C)C | -5 | -1 | -9 | -6 | 0
COc1cc(O)c2c(c1)/C=C/C[C@H](O)[C@H](O)[C@@H](O)/C=C/C[C@H](C)OC2=O | 5 | . | . | . | .
O=C(NC(Cc1ccccc1)P(=O)(O)Oc1ccccc1)OCc1ccccc1 (centres undefined) | -4 | . | . | . | .
CCC(C)C(NC(=O)CCCNC(=O)CCC(=O)OC1O[C@H]2OC3(C)CC[C@H]4[C@H](C)CCC(C1C)C24OO3)C(=O)O (some centres undefined) | -1 | 2 | 95* | -4 | -1 | NR2E3 ag confirm-2=94*;VP16 counter=71*
CCn1nc(-c2cccs2)nc2c(=O)n(C)c(=O)nc1-2 | . | . | 106* | . | .
CCOP(=O)(CCP(=O)(OCC)OCC)OCC.C[CH2][Sn]([Cl])([Cl])[CH2]C | -2 | . | 91* | 11 | 0 | NR2E3 ag confirm-2=100*;VP16 counter=-41
CC(=O)OC[C@]12CCC(C)=C[C@H]1O[C@@H]1[C@H](O)[C@@H](OC(C)=O)[C@@]2(C)[C@]12CO2 | 4 | -1 | 102* | 0 | 1 | NR2E3 ag confirm-2=100*;VP16 counter=99*
SMILES | Rev-erbA mod | NR2E3 ag-1 | NR2E3 ag-2 | GalR3 antag | PG9 binder | others
CC(C)(N)Cc1ccccc1 | 1 | . | . | . | .
COC(=O)C12OCC34C(CC5C(C)=C(O)C(=O)CC5(C)C3C(O)C1O)OC(=O)C(OC(=O)/C=C(\C)C(C)C)C24 (centres undefined) | 6 | . | 103* | -1 | -1 | NR2E3 ag confirm-2=100*;VP16 counter=100*
CCN1/C(=C\C=C\C2=[N+](CC)c3ccccc3C2(C)C)C(C)(C)c2ccccc21 | . | 7 | 104* | . | .
CC[C@H](C)[C@@H]1OC(=O)[C@H](C(C)C)N(C)C(=O)[C@H](C(C)C)NC(=O)[C@@H](C)[C@@H](CCCC#CBr)OC(=O)[C@H](C(C)C)N(C)C(=O)C2CCCN2C1=O (some centres undefined) | 4 | . | . | . | .
Oc1c(Cl)c(Cl)c(Cl)c(Cl)c1Cl | 7 | -3 | 98* | -2 | 0 | NR2E3 ag confirm-2=99*;VP16 counter=92*
COc1cc2nc(CN3CC=C(c4ccccc4)CC3)[nH]c(=O)c2cc1OC | 2 | 0 | 90* | -9 | -1 | NR2E3 ag confirm-2=99*;VP16 counter=42
CCC(C)C1NC(=O)C(NC(=O)C(CC(C)C)N(C)C(=O)C2CCCN2C(=O)C(C)O)C(C)OC(=O)C(Cc2ccc(OC)cc2)N(C)C(=O)C2CCCN2C(=O)C(CC(C)C)NC(=O)[C@H](C)C(=O)[C@H](C(C)C)OC(=O)CC1O (some centres undefined) | 1 | . | 102* | -5 | -3 | NR2E3 ag confirm-2=99*;VP16 counter=100*
CC(=O)NC1CCSC1=O (centres undefined) | -6 | . | . | . | .
Cn1c(O)c(/C=C2\C=Nc3ccccc32)c(=O)n(C)c1=O | 4 | 4 | -18 | -4 | 18* | PG9 binder conf=13*;PGV04 counter=28*

From PubChem BioAssay
